≈ marks a conversion by molar mass, not a printed value. Calls of active or inactive are those of the source. The calls are words filed in the database; no cut-off is given here.
What was measured:
[1] = test system: Staphylococcus epidermidis; assay: Antibacterial activity against Staphylococcus epidermidis CIP 105777; assay type: functional
Escherichia coli [2] = assay: Antibacterial activity against Escherichia coli tolC CGSC 5633; assay type: functional
Staphylococcus aureus [3] = assay: Antibacterial activity against Staphylococcus aureus CIP 76.25; assay type: functional
Escherichia coli [4] = assay: Inhibition of RNA polymerase sigma-70 transcription in Escherichia coli at 10 uM; assay type: functional
CHO = assay: Cytotoxicity against CHO cells; assay type: cell-based, Cricetulus griseus; conditions: chinese hamster
Procedure, shortened: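 CHO cells grown in RPMI with 5% fetal calf serum, then exposed to compounds 24 h at 37 °C without serum. MTT added at 300 µg/mL final, 3 h at 37 °C dark; acidified isopropanol added, 1 h at room temperature; OD at 595 nm.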

Staphylococcus aureus [5] = assay: Antibacterial activity against multidrug resistant Staphylococcus aureus 49589; assay type: functional
Procedure, shortened: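 Broth microdilution MIC following CLSI. Compounds were predissolved in DMSO and tested as serial 2-fold dilutions at final 100 to 0.4 µg/mL. Inoculum was 5 × 10⁵ CFU/mL, and plates were read after 18 h at 37 °C.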

[6] = test system: Staphylococcus epidermidis; assay: Antibacterial activity against Staphylococcus epidermidis RP62A; assay type: functional
[7] = test system: Staphylococcus epidermidis; assay: Antibacterial activity against Staphylococcus epidermidis 40004; assay type: functional
[8] = test system: Staphylococcus epidermidis; assay: Antibacterial activity against Staphylococcus epidermidis 48155; assay type: functional
Streptococcus pneumoniae = assay: Antibacterial activity against Streptococcus pneumoniae CIP 103566; assay type: functional
Clostridioides difficile = assay: Antibacterial activity against Clostridium difficile DSM 1296; assay type: functional
Bacillus anthracis = assay: Antibacterial activity against Bacillus anthracis 9131; assay type: functional
[9] = Inhibition of Escherichia coli RNA polymerase sigma-70 factor

SMILES | MIC [1] [µg/mL] | MIC (Escherichia coli [2]) [µg/mL] | inhibition at 10 µM (Escherichia coli [4]) [%] | Activity (CHO) | Activity (Staphylococcus aureus [5]) | further results
C=CCN1C(=O)/C(=C/c2c[nH]c3c(C(=O)O)cccc23)SC1=S | 25 (≈ 72.6 µM) | ≥ 100 | 95 | >= 100 ug ml-1 | – | MIC (Staphylococcus aureus [3]): 50 µg/mL (≈ 145 µM); MIC (Staphylococcus aureus [5]): 50 µg/mL (≈ 145 µM); MIC [6]: 25 µg/mL (≈ 72.6 µM); MIC [7]: 25 µg/mL (≈ 72.6 µM); MIC [8]: 25 µg/mL (≈ 72.6 µM); MIC (Streptococcus pneumoniae): 50 µg/mL (≈ 145 µM); MIC (Clostridioides difficile): 25 µg/mL (≈ 72.6 µM); MIC (Bacillus anthracis): 12.5 µg/mL (≈ 36.3 µM)
CC(=O)/N=C1\NC(=O)/C(=C/c2ccc(-c3ccc(C(=O)O)cc3)o2)S1 | ≥ 100 | ≥ 100 | 98 | >= 100 ug ml-1 | – | –
O=C1NC(=O)/C(=C/c2ccc(-c3ccc(C(=O)O)cc3)o2)N1 | ≥ 100 | ≥ 100 | 55 | >= 100 ug ml-1 | – | –
CN[C@H](CC(C)C)C(=O)N[C@H]1C(=O)N[C@@H](CC(N)=O)C(=O)N[C@H]2C(=O)N[C@H]3C(=O)N[C@H](C(=O)N[C@H](C(=O)O)c4cc(O)cc(O)c4-c4cc3ccc4O)[C@H](O)c3ccc(c(Cl)c3)Oc3cc2cc(c3O[C@@H]2O[C@H](CO)[C@@H](O)[C@H](O)[C@H]2O[C@H]2C[C@](C)(N)[C@H](O)[C@H](C)O2)Oc2ccc(cc2Cl)[C@H]1O | – | – | – | – | Active | –
C=CCN1C(=O)/C(=C/c2ccc(-c3ccc(O)cc3)o2)SC1=S | 12.5 (≈ 36.4 µM) | 3.13 (≈ 9.11 µM) | 84 | >= 100 ug ml-1 | – | MIC (Staphylococcus aureus [3]): 6.25 µg/mL (≈ 18.2 µM); MIC (Staphylococcus aureus [5]): 25 µg/mL (≈ 72.8 µM); MIC [6]: 12.5 µg/mL (≈ 36.4 µM); MIC [7]: 12.5 µg/mL (≈ 36.4 µM); MIC [8]: 12.5 µg/mL (≈ 36.4 µM); MIC (Streptococcus pneumoniae): 25 µg/mL (≈ 72.8 µM); MIC (Clostridioides difficile): 50 µg/mL (≈ 146 µM); MIC (Bacillus anthracis): 6.25 µg/mL (≈ 18.2 µM)
O=C(O)c1cccc(-c2ccc(C=C3C(=O)c4ccccc4C3=O)o2)c1 | 50 (≈ 145 µM) | 50 (≈ 145 µM) | 72 | 50 µg/mL | – | –
C=CCN1C(=O)/C(=C/c2ccc(-c3ccccc3C(=O)O)o2)SC1=S | ≥ 100 | ≥ 100 | 72 | >= 100 ug ml-1 | – | –
C=CCN1C(=O)/C(=C/c2ccc(-c3cccc(N)c3)o2)SC1=S | ≥ 100 | ≥ 100 | 11 | >= 100 ug ml-1 | – | –
CO[C@H]1/C=C/O[C@@]2(C)Oc3c(C)c(O)c4c(O)c(c(/C=N/N5CCN(C)CC5)c(O)c4c3C2=O)NC(=O)/C(C)=C\C=C\[C@H](C)[C@H](O)[C@@H](C)[C@@H](O)[C@@H](C)[C@H](OC(C)=O)[C@@H]1C | – | – | – | – | inactive | –
C=CCN1C(=O)/C(=C/c2cccc(-c3cccc(C(=O)O)c3)c2)SC1=S | 25 (≈ 65.5 µM) | ≥ 100 | 26 | >= 100 ug ml-1 | – | MIC (Staphylococcus aureus [3]): ≥ 100 µg/mL; MIC (Staphylococcus aureus [5]): 25 µg/mL (≈ 65.5 µM); MIC [6]: 25 µg/mL (≈ 65.5 µM); MIC [7]: 50 µg/mL (≈ 131 µM); MIC [8]: 50 µg/mL (≈ 131 µM); MIC (Streptococcus pneumoniae): ≥ 100 µg/mL; MIC (Clostridioides difficile): 12.5 µg/mL (≈ 32.8 µM); MIC (Bacillus anthracis): 12.5 µg/mL (≈ 32.8 µM)
CC1COc2c(N3CCN(C)CC3)c(F)cc3c(=O)c(C(=O)O)cn1c23 (stereo not given) | – | – | – | – | inactive | –
C=CCN1C(=O)/C(=C/c2ccc(-c3ccccc3)o2)SC1=S | ≥ 100 | 3.13 (≈ 9.56 µM) | 46 | >= 100 ug ml-1 | – | MIC (Staphylococcus aureus [3]): ≥ 100 µg/mL; MIC (Staphylococcus aureus [5]): ≥ 100 µg/mL; MIC [6]: ≥ 100 µg/mL; MIC (Streptococcus pneumoniae): ≥ 100 µg/mL; MIC (Clostridioides difficile): ≥ 100 µg/mL; MIC (Bacillus anthracis): 0.78 µg/mL (≈ 2.38 µM)
CCC[C@@H]1C[C@@H](C(=O)N[C@@H]([C@H]2O[C@H](SC)[C@H](O)[C@@H](O)[C@H]2O)[C@H](C)Cl)N(C)C1 | – | – | – | – | inactive | –
O=C(O)c1ccc(/C=C2\SC(=S)N(Cc3ccco3)C2=O)cc1 | ≥ 100 | ≥ 100 | 5 | – | – | IC50 [9]: 87 µM
CC1(C)S[C@@H]2[C@H](NC(=O)Cc3ccccc3)C(=O)N2[C@H]1C(=O)O | – | – | – | – | inactive | –
C=CCN1C(=O)/C(=C/c2ccc(-c3cccc(C(F)(F)F)c3)o2)SC1=S | ≥ 100 | ≥ 100 | – | >= 100 ug ml-1 | – | –
C=CCN1C(=O)/C(=C/c2ccc(Cc3ccc(C(=O)O)cc3)o2)SC1=S | ≥ 100 | ≥ 100 | 63 | >= 100 ug ml-1 | – | –
O=C(O)CN1C(=O)/C(=C/c2ccc(-c3cccc(C(=O)O)c3)o2)SC1=S | ≥ 100 | ≥ 100 | 17 | >= 100 ug ml-1 | – | –
CN1C(=O)/C(=C/c2ccc(-c3cccc(C(=O)O)c3)o2)SC1=S | > 100 | > 100 | 89 | >= 100 ug ml-1 | – | –
C=CCN1C(=O)/C(=C/c2ccc(-c3ccc4c(c3)C(=O)OC4)o2)SC1=S | ≥ 100 | ≥ 100 | 5 | 50 µg/mL | – | –
CN(C)[C@@H]1C(O)=C(C(N)=O)C(=O)[C@@]2(O)C(O)=C3C(=O)c4c(O)cccc4[C@@](C)(O)[C@H]3C[C@@H]12 | – | – | – | – | inactive | –
NCC[C@H](O)C(=O)N[C@@H]1C[C@H](N)[C@@H](O[C@H]2O[C@H](CN)[C@@H](O)[C@H](O)[C@H]2O)[C@H](O)[C@H]1O[C@H]1O[C@H](CO)[C@@H](O)[C@H](N)[C@H]1O | – | – | – | – | inactive | –
C=CCN1C(=O)/C(=C/c2ccc(C)o2)SC1=S | ≥ 100 | ≥ 100 | 3 | – | – | IC50 [9]: ≥ 100 µM
